The subject of test [1] is Thoracic aorta. In words: Vasorelaxant activity in Wistar rat endothelium-intact thoracic aortic rings assessed relaxation of 30 mM KCl-induced contraction. The format is functional. A digest of the protocol: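 Endothelium-intact thoracic aortic rings from female Wistar rats (180–220 g), equilibrated 75 min under 1.8–2.0 g tension, pH 7.4, isometric force transducer. After stable 30 mM KCl plateau (about 15 min), cumulative addition at 1, 10, 30, 50, 100 µM, or 0.1–100 µM for some compounds. EC50 = concentration giving 50% relaxation; mean ± SEM of 4–6 experiments.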

The test system of test [2] is Thoracic aorta. In words: Vasorelaxant activity in Wistar rat endothelium-denuded thoracic aortic rings assessed relaxation of 30 mM KCl-induced contraction. It counts as functional.
Test [3] concerns Thoracic aorta. Kind of test: Vasorelaxant activity in Wistar rat thoracic aortic rings assessed relaxation of 30 mM KCl-induced contraction in presence of KATP channel blocker glibenclamide. It counts as functional. The essentials: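 Female Wistar rat thoracic aorta rings under 1.8–2.0 g resting tension, pH 7.4. Glibenclamide 10 μM present continuously in bath. Contraction by 30 mM KCl, then cumulative compound addition. EC50 = concentration relaxing the KCl contraction by 50%. Mean ± SEM, n = 3–5.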

The nature of test [4]: Inhibition of glucose-induced insulin secretion from Wistar rat pancreatic islets assessed as residual insulin release at 10 uM after 90 mins by radioimmunological assay. It counts as functional, Pancreatic islet. A digest of the protocol: (§1)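 Islets from adult fed Wistar rats, groups of 10 from the same batch. Preincubated 30 min at 37°C in bicarbonate salt medium with 2.8 mM glucose and 0.5% dialysed albumin, gassed O2/CO2 95:5. Then incubated 90 min at 37°C with 16.7 mM glucose plus compound. Insulin measured by radioimmunoassay against rat insulin standard. Residual secretion expressed as % of drug-free 16.7 mM glucose control.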

The nature of test [5]: Inhibition of glucose-induced insulin secretion from Wistar rat pancreatic islets assessed as residual insulin release at 50 uM after 90 mins by radioimmunological assay. The format is functional, Pancreatic islet. The essentials: as §1
Test [6] concerns Thoracic aorta. Kind of test: Vasorelaxant activity in Wistar rat thoracic aortic rings assessed relaxation of 80 mM KCl-induced contraction. It counts as functional. The essentials:
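Female Wistar rat (180–220 g) thoracic aortic rings equilibrated 75 min at 1.8–2.0 g tension, pH 7.4. Depolarized with 80 mM KCl, then compounds added cumulatively. EC50 = concentration giving 50% relaxation of the 80 mM KCl contraction. Mean ± SEM, n = 4–5.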

The nature of test [7]: Inhibition of glucose-induced insulin secretion from Wistar rat pancreatic islets assessed as residual insulin release at 1 uM after 90 mins by radioimmunological assay. It counts as functional, Pancreatic islet. The essentials:
as §1

The term EC50 denotes the concentration at which the effect is half-maximal. For `O=C(Nc1nc2ccccc2s1)Nc1ccc(C(F)(F)F)cc1Cl`, in the test on Thoracic aorta [1], the EC50 is over 100 µM.

In the test on Thoracic aorta [1], `O=C(Nc1nc2ccc(Br)cc2s1)Nc1ccc(C(F)(F)F)cc1Cl` came in with an EC50 of over 100 µM.

In the case of `CC(C)(C)NC(=O)Nc1nc2ccc(Br)cc2s1`, the EC50 in the test with Thoracic aorta [2] came out at 12.1 µM; with Thoracic aorta [3], 23.3 µM; in the test with Thoracic aorta [1], 13 µM; in the test on Thoracic aorta [6], 26.9 µM. Further, the “Residual insulin secretion (% of glucose control)” value in test [4] was determined as 77.97%. In test [5], the Activity is reported as 15.89%.

As for `Cc1ccc2nc(NC(=O)NC(C)C)sc2c1`, the EC50 in the test with Thoracic aorta [1] amounted to 18.5 µM.

On to `CC(C)(C)NC(=O)Nc1nc2c(s1)CCCC2`, for which the EC50 in the test on Thoracic aorta [1] worked out at 75.2 µM.

The compound `O=C(Nc1ccc(Cl)cc1)Nc1nc2c(s1)CCCC2` returned an EC50 in the test on Thoracic aorta [1] of over 100 µM.

The compound `CCc1ccc2nc(NC(=O)NCc3ccccc3)sc2c1` had an EC50 with Thoracic aorta [1] of over 100 µM.

In the test on Thoracic aorta [1], `O=C(NCc1ccccc1)Nc1nc2ccc(Br)cc2s1` registered an EC50 of 64.2 µM. Further, the “Residual insulin secretion (% of glucose control)” value in test [4] was determined as 82.97%. Moreover, in test [5], the Activity came to 17.85%.

In the case of `CC(C)NC(=O)Nc1nc2ccc([N+](=O)[O-])cc2s1`, the EC50 with Thoracic aorta [2] was 17.8 µM; in the test on Thoracic aorta [1] it was 15.7 µM; with Thoracic aorta [6] it was 36.4 µM. Also, the “Residual insulin secretion (% of glucose control)” value in test [4] turned out to be 62.03%. Further, the Activity in test [5] was found to be 8.52%.

Regarding `CC(C)(C)NC(=O)Nc1nc2ccc([N+](=O)[O-])cc2s1`, the “Residual insulin release (% of control)” value in test [7] was found to be 83.52%. Also, the EC50 in the test with Thoracic aorta [2] is 14.8 µM; in the test on Thoracic aorta [3] it was 19.5 µM; in the test on Thoracic aorta [1] it was 10.8 µM; with Thoracic aorta [6], 31 µM. The “Residual insulin secretion (% of glucose control)” value in test [4] is 30.98%. For the same compound, the Activity in test [5] amounted to 11.77%.

With `N#Cc1ccc(NC(=S)Nc2nc3c(s2)CCCC3)cc1`, the EC50 in the test on Thoracic aorta [1] is over 100 µM.

Regarding `CCCCCNC(=O)Nc1nc2ccc([N+](=O)[O-])cc2s1`, the EC50 in the test on Thoracic aorta [2] turned out to be 4.75 µM; in the test with Thoracic aorta [3], 19.6 µM; with Thoracic aorta [1], 2.11 µM; in the test on Thoracic aorta [6], 14.2 µM.

Turning to `CCc1ccc2nc(NC(=S)NCc3ccccc3)sc2c1`, the EC50 in the test on Thoracic aorta [1] is over 100 µM.

As for `Cc1ccc2nc(NC(=S)NCc3ccccc3)sc2c1`, the EC50 with Thoracic aorta [1] was over 100 µM.

Turning to `CCc1ccc2nc(NC(=O)Nc3ccc(C(F)(F)F)cc3Cl)sc2c1`, the EC50 with Thoracic aorta [1] was over 100 µM.

As to `CCc1ccc2nc(NC(=O)NC(C)C)sc2c1`, the concentration giving a half-maximal response (EC50) with Thoracic aorta [1] was 24.4 µM.

For the compound `Cc1ccc2nc(NC(=S)NC3CCCCC3)sc2c1`, the EC50 with Thoracic aorta [1] was determined as 52.1 µM.

In the case of `CC(C)NC(=O)Nc1nc2c(s1)CCCC2`, the response in the test with Thoracic aorta [1] was half-maximal at 47.6 µM (EC50).

`O=C(Nc1nc2ccc([N+](=O)[O-])cc2s1)Nc1ccc(C(F)(F)F)cc1Cl` returned an EC50 in the test on Thoracic aorta [1] of 54.3 µM.

Turning to `CC(C)NC(=O)Nc1nc2ccc(Br)cc2s1`, the EC50 in the test on Thoracic aorta [1] is 22.8 µM.

In the case of `CC(C)NC(=S)Nc1nc2c(s1)CCCC2`, the EC50 in the test with Thoracic aorta [1] is over 100 µM.

Turning to `O=[N+]([O-])c1cccc(NC(=S)Nc2nc3c(s2)CCCC3)c1`, the EC50 in the test on Thoracic aorta [1] was over 100 µM.

In the case of `N#Cc1ccc(NC(=O)Nc2nc3ccc(Br)cc3s2)cc1`, in test [7], the “Residual insulin release (% of control)” value came to 60.5%. This compound registered an EC50 in the test on Thoracic aorta [1] of over 100 µM. Besides, in test [4], the “Residual insulin secretion (% of glucose control)” value is reported as 11.03%. Besides, the Activity in test [5] is 10.68%.

For `CCCCCNC(=O)Nc1nc2ccc(C#N)cc2s1`, the EC50 in the test on Thoracic aorta [1] was found to be 14.8 µM.

As for `CC(C)(C)NC(=O)Nc1nc2ccc(C#N)cc2s1`, the EC50 was 4.66 µM with Thoracic aorta [2], 15.6 µM in the test with Thoracic aorta [3], 2.78 µM in the test with Thoracic aorta [1] and 15 µM in the test with Thoracic aorta [6].

`CCc1ccc2nc(NC(=S)Nc3cccc([N+](=O)[O-])c3)sc2c1` showed an EC50 in the test on Thoracic aorta [1] of over 100 µM.

Turning to `CCc1ccc2nc(NC(=O)NC(C)(C)C)sc2c1`, it took 25.3 µM to reach a half-maximal effect in the test with Thoracic aorta [1] (EC50).

On to `N#Cc1ccc(NC(=O)Nc2nc3c(s2)CCCC3)cc1`, for which, in the test with Thoracic aorta [1], the EC50 was over 100 µM.

With `CC(C)NC(=O)Nc1nc2ccccc2s1`, the midpoint of the response in the test on Thoracic aorta [1], the EC50, lay at 35.5 µM.

For `O=C(Nc1ccc(Cl)c(C(F)(F)F)c1)Nc1nc2c(s1)CCCC2`, the 50% effective concentration (EC50) in the test with Thoracic aorta [1] was over 100 µM.

Regarding `CC1=Nc2ccc(Cl)cc2S(=O)(=O)N1` [DIAZOXIDE], the “Residual insulin release (% of control)” value in test [7] was 87.5%. Also, the EC50 in the test on Thoracic aorta [2] was 23.2 µM; in the test with Thoracic aorta [3], over 100 µM; with Thoracic aorta [1], 23.7 µM; in the test on Thoracic aorta [6], over 100 µM. Also, the “Residual insulin secretion (% of glucose control)” value in test [4] is 73.9%. Further, the Activity in test [5] is given as 26.7%.

With `CC(N/C(=N\C#N)Nc1ccncc1)C(C)(C)C` (stereo not drawn) [PINACIDIL ANHYDROUS], the “Residual insulin release (% of control)” value in test [7] is 97.7%. Besides, the EC50 was 8.02 µM in the test on Thoracic aorta [3], 0.39 µM in the test with Thoracic aorta [1] and 92.1 µM in the test on Thoracic aorta [6]. In test [5], the Activity turned out to be 88.8%.

The values are drawn from ChEMBL document CHEMBL3792314, “Synthesis, characterization and biological evaluation of benzothiazoles and tetrahydrobenzothiazoles bearing urea or thiourea moieties as vasorelaxants and inhibitors of the insulin releasing process” (Eur J Med Chem, 2016).
